pKi: −log10 of the molar value.
What was measured:
Dipeptidyl peptidase 8 = Dipeptidyl peptidase 8 (Homo sapiens, UniProt Q6V1X1); assay: Inhibition of DPP8
[1] = Plasma clearance in rat at 5 mg/kg, iv; assay type: ADME, organism-based; set-up: dose 5 mg/kg, route intravenous
Outline: (§1)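 Rats (n = 6) dosed at 5 mg/kg by iv and po routes. Plasma clearance and steady-state volume of distribution were taken from iv dosing. Cmax (maximal concentration) and terminal half-life were taken from oral dosing. AUC and oral bioavailability (F) are also reported.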

[2] = Volume of distribution at steady state in rat at 5 mg/kg, iv; assay type: ADME, organism-based; set-up: dose 5 mg/kg, route intravenous; conditions: in vivo, read-out: Vss; outline: as §1
[3] = Cmax in rat at 5 mg/kg, po; assay type: ADME, organism-based; set-up: dose 5 mg/kg, route oral; conditions: in vivo; outline: as §1
[4] = Half life in rat at 5 mg/kg, po; assay type: ADME, organism-based; set-up: dose 5 mg/kg, route oral; conditions: in vivo; outline: as §1
Rattus norvegicus = assay: AUC in rat at 5 mg/kg, po; assay type: ADME, organism-based, Plasma; set-up: dose 5 mg/kg, route oral; conditions: in vivo; outline: as §1
[5] = Oral bioavailability in rat at 5 mg/kg, po; assay type: ADME, organism-based; conditions: in vivo; outline: as §1
Dipeptidyl peptidase 9 = Dipeptidyl peptidase 9 (Homo sapiens, UniProt Q86TI2); assay: Inhibition of DPP9
Chain of Dipeptidyl peptidase 9 (Q86TI2 whole entry): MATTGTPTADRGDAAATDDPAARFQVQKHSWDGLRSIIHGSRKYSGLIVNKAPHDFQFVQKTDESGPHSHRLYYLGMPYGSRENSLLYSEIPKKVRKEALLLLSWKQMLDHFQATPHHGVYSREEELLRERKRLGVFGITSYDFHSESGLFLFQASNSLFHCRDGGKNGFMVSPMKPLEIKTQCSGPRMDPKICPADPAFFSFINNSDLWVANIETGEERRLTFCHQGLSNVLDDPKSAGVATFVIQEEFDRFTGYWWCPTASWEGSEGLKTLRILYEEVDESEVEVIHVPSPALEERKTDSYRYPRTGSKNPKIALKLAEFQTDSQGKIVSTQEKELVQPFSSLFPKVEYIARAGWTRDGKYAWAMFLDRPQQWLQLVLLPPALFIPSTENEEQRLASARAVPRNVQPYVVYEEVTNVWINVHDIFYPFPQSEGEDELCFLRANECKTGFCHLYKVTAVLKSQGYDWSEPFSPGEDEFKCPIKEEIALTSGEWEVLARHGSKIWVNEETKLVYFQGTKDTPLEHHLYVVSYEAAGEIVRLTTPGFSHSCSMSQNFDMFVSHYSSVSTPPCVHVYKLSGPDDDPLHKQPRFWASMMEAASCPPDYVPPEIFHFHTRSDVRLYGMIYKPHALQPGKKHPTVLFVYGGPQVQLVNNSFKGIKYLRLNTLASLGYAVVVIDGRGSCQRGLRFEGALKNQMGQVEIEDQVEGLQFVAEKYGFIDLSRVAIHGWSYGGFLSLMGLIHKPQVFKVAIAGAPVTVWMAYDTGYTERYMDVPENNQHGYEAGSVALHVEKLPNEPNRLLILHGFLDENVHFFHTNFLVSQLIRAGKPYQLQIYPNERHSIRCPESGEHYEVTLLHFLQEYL

Chain of Dipeptidyl peptidase 8 (Q6V1X1 whole entry): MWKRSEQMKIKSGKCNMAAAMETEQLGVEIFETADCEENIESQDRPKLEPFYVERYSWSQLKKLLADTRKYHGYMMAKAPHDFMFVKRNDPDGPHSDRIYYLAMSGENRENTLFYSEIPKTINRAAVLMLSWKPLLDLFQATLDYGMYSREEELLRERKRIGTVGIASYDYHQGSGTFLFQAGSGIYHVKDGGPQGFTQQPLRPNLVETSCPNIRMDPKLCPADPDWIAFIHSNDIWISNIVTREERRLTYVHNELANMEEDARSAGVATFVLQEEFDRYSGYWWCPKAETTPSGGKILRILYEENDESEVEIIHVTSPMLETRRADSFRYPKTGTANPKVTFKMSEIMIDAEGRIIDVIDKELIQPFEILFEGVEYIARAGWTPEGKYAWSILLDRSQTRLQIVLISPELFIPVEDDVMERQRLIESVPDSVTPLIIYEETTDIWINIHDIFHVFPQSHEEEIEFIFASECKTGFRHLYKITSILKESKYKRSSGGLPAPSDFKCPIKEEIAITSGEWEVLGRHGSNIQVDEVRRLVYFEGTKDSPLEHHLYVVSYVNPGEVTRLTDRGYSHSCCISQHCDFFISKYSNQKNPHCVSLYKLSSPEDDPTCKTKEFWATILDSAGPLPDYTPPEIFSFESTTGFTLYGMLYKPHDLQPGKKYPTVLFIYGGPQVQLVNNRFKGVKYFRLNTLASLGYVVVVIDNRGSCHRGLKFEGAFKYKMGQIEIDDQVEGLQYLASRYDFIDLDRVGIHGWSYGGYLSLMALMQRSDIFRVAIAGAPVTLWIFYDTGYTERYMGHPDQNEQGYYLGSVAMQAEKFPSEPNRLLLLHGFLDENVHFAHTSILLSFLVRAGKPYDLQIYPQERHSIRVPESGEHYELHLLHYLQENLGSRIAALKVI

pKi (Dipeptidyl peptidase 8)	clearance [1] [mL/min/kg]	Vd [2] [L/kg]	Cmax [3] [ng/mL]	half-life [4] [h]	AUC (Rattus norvegicus) [ng·h/mL]	bioavailability [5] [%]	pKi (Dipeptidyl peptidase 9)	SMILES
< 4.52								N[C@H]1CN(c2cc(N3CC[C@@H](O)C3)ncn2)C(=O)C[C@@H]1c1cc(F)c(F)cc1F
	30.2	1.24	710	1.8	771	27.6		CS(=O)(=O)c1cccc(CCN2C[C@H](N)[C@@H](c3cc(F)c(F)cc3F)CC2=O)c1
< 4.52	3.17	1.28	2000	7.8	24400	90.3	< 4.52	CS(=O)(=O)c1cccc(-c2cc(N3C[C@H](N)[C@@H](c4cc(F)c(F)cc4F)CC3=O)ncn2)c1
	36.3	1.04	192	0.42	223	9		Cl.N[C@H]1CN(CCc2ccc3c(c2)OCO3)C(=O)C[C@@H]1c1cc(F)c(F)cc1F
